# Test results from ChEMBL document CHEMBL1122595, “Stereochemical considerations and the antiinflammatory activity of 6-amino-6,7,8,9-tetrahydro-5H-benzocyclohepten-5-ols and related derivatives” (1984).
# Legend:
# Rattus norvegicus [1] = experiment: Antiinflammatory activity in rats by using reverse passive Arthus reaction (RPAR) assay at dose level of 50 mg/Kg by peroral administration; format: functional
# Summary of the method: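 Rats fasted 24 h before and during study, water ad libitum; groups of at least six dosed by gavage in methylcellulose 1 h before iv (penile vein) BSA 1 mg sensitization under light ether; 1 h later subplantar anti-BSA 0.1 mg in right hind paw. Paw volume by mercury plethysmograph immediately and 2 h postchallenge; percent inhibition vs MC controls, ANOVA (Duncan, Dunnett).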
# Rattus norvegicus [2] = species on record: Rattus norvegicus; experiment: The relative potency was evaluated by considering the potency of indomethacin as 1; format: functional
# Summary of the method: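 Rat reverse passive Arthus paw oedema (oral gavage in methylcellulose 1 h before iv BSA, subplantar anti-BSA 1 h later, plethysmograph change over 2 h); three to five dose points; ED50 and potency relative to indomethacin standard derived by linear regression.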
SMILES,Inhibitory response (Rattus norvegicus [1]) [%],Relative potency (Rattus norvegicus [2])
NC[C@@H]1c2ccccc2CCC[C@H]1O,0,–
CC(C)(C)C(=O)OCOc1ccc2c(c1)C(O)C(N)CCC2 (stereo in doubt; 4r),3,–
NC1CCCc2ccc(SCc3ccccc3)cc2C1O (stereo in doubt; 4v),99,–
NC[C@H]1c2ccccc2CCC[C@H]1O,8,–
O=C1N[C@@H]2CCCc3cccnc3[C@@H]2O1,82,0.3
COc1cc2c(cc1SC)C(O)C(N)CCC2 (stereo in doubt; 4ff),81,0.05
CC(C)c1ccc2c(c1)C(O)C(N)CCC2 (stereo unspecified),100,0.12
CC(C)Oc1ccc2c(c1)C(O)C(N)CCC2 (stereo in doubt; 4n),4,–
NC1CCCc2ccc(Cl)cc2C1O (stereo in doubt; 4z),94,0.34
N[C@@H]1CCCc2cccnc2[C@@H]1O,28,–
CSc1ccc2c(c1)C(O)C(N)CCC2 (stereo in doubt; 4l),11,0.02
Cc1ccc2c(c1)CCCC(N)C2O (stereo unspecified),93,0.05
CC(C)c1ccc2c(c1)C1OC(=O)NC1CCC2 (stereo in doubt; 20g),37,–
CC(C)Oc1ccc2c(c1)C(O)C(N)CCC2 (stereo in doubt; 4m),77,0.18
COc1cc2c(cc1OC)C(O)C(N)CCCC2.Cl (stereo unspecified),0,–
O=C1NC2CCCc3ccc(F)cc3C2O1 (stereo in doubt; 19j),19,–
O=C1NC2CCCc3cc(F)ccc3C2O1 (stereo in doubt; 19f),39,–
Cl.NC1CCCc2cc(F)ccc2C1O (stereo unspecified),100,0.18
Cl.NC1CCCc2ccccc2C1O (stereo in doubt; 4a),93,–
Cl.NC1CCCc2ccccc2C1O (stereo in doubt; 4c),11,0.02

SMILES,Inhibitory response (Rattus norvegicus [1]) [%],Relative potency (Rattus norvegicus [2])
Cl.NC1CCCc2ccccc2C1O (stereo in doubt; 4b),98,0.15
NC[C@@H](O)c1ccccc1,21,–
NC1CCCc2cc(Cl)ccc2C1O (stereo unspecified),94,0.08
O=C1NC2CCCc3ccc(Cl)cc3C2O1 (stereo in doubt; 20h),29,–
COc1ccc2c(c1)CCCC1NC(=O)OC21 (stereo unspecified),0,–
CC(C)(C)C(=O)OCOc1ccc2c(c1)C(O)C(N)CCC2 (stereo in doubt; 4q),16,–
C[S+]([O-])c1ccc2c(c1)C(O)C(N)CCC2 (stereo unspecified),7,–
Cc1ccc2c(c1)CCCC1NC(=O)OC21 (stereo unspecified),28,–
O=C1NC2CCCc3ccccc3C2O1 (stereo in doubt; 19a),77,–
CC(=O)Nc1ccc2c(c1)C(O)C(N)CCC2 (stereo unspecified),18,–
NC1CCCc2ccc(Cl)cc2C1O (stereo in doubt; 4aa),44,–
COc1cc2c(cc1[S+](C)[O-])C(O)C(N)CCC2 (stereo in doubt; 4hh),8,–
Cl.NC1CCCc2ccc([N+](=O)[O-])cc2C1O (stereo unspecified),100,0.25
COc1ccc2c(c1)C1OC(=O)NC1CCC2 (stereo in doubt; 19g),20,–
COc1cc2c(cc1OC)C(O)C(N)CCC2.Cl (stereo in doubt; 4ee),13,0.03
Cl.N[C@@H]1CCCc2cccnc2[C@@H]1O,36,–
O=C1NC2CCCc3ccc(Cl)cc3C2O1 (stereo in doubt; 19i),9,–
O=C1NC2CCCc3ccc(F)cc3C2O1 (stereo in doubt; 20i),78,0.03
CS(=O)(=O)c1ccc2c(c1)C(O)C(N)CCC2 (stereo unspecified),5,–
O=C1NC2CCCc3cc(Cl)ccc3C2O1 (stereo in doubt; 19e),9,–

SMILES,Inhibitory response (Rattus norvegicus [1]) [%],Relative potency (Rattus norvegicus [2])
COc1ccc2c(c1)C(O)C(N)CCC2 (stereo in doubt; 4i),98,0.75
COc1cc2c(cc1SC)C(O)C(N)CCC2 (stereo in doubt; 4gg),29,–
CC(C)Sc1ccc2c(c1)C(O)C(N)CCC2 (stereo unspecified),39,–
CSc1ccc2c(c1)C(O)C(N)CCC2 (stereo in doubt; 4k),90,0.56
CC(C)c1ccc2c(c1)C1OC(=O)NC1CCC2 (stereo in doubt; 19h),7,–
NC1CCCc2ccc(F)cc2C1O (stereo unspecified),96,0.15
NC1CCCc2ccc(SCc3ccccc3)cc2C1O (stereo in doubt; 4w),31,–
COc1cc2c(cc1[S+](C)[O-])C(O)C(N)CCC2 (stereo in doubt; 4ii),0,–
COc1ccc2c(c1)C1OC(=O)NC1CCC2 (stereo in doubt; 20f),24,–
O=C1NC2CCCc3ccccc3C2O1 (stereo in doubt; 19b),24,–
COc1ccc2c(c1)C(O)C(N)CCC2 (stereo in doubt; 4j),13,0.02
O=C1NC2CCCc3ccccc3C2O1 (stereo in doubt; 20a),92,0.06
O=C1NC2CCCc3cc(Cl)ccc3C2O1 (stereo in doubt; 20d),18,–
CSc1ccc2c(c1)CCCC(N)C2O (stereo unspecified),84,0.04
Cl.N[C@@H]1CSCc2ccccc2[C@@H]1O,2,–
O=C1NC2CCCc3cc(F)ccc3C2O1 (stereo in doubt; 20e),96,0.04
COc1cc2c(cc1OC)C(O)C(N)CCC2.Cl (stereo in doubt; 4dd),93,0.2
COc1ccc2c(c1)CCCC(N)C2O (stereo unspecified),80,0.1
